Laboratory results as given in publication PMC2121072 (The Journal of Cell Biology, 1996).

Experiments:
[1] = biological target: T1, GST-PDZ 1+2+3 fusion protein of hDlg (Homo sapiens, UniProt Q12959); test: Solution nitrocellulose filter ATP-binding assay, GST-PDZ1+2+3 of hDlg; settings: Scatchard analysis, Fig. 4 inset
In short: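 Scatchard: 2.0 µg glutathione-eluted, dialysed GST-PDZ1+2+3 incubated in solution with increasing ATP concentrations plus [γ-32P]ATP, 3 h on ice in Hepes pH 7.6 buffer containing 1.0 mM MgCl2. Bound label captured on nitrocellulose filter, washed, scintillation-counted. Parallel GST control at each ATP concentration; cold ATP quantified by absorbance at 259 nm; each value is the average of duplicates.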

PDZ 3 domain of hDlg = test: Solution filter ATP-binding assay, PDZ3 of hDlg; set-up: species or system human; settings: 100 nM cold ATP, pH 7.6, 3 h on ice, Fig. 3 B
In short: (§1)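 Solution assay: purified protein (GST fusions eluted from glutathione beads with 5.0 mM reduced glutathione, then dialysed into binding buffer) incubated with [γ-32P]ATP (100-500 nCi) plus 100 nM cold ATP. Buffer: 10 mM Hepes pH 7.6, 50 mM KCl, 75 mM NaCl, 1.0 mM MgCl2, 1.0 mM EGTA. Incubated 3 h on ice, filtered through nitrocellulose, washed, scintillation-counted. GST or BSA nonspecific controls; duplicate or triplicate.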

[2] = test system: GST-PDZ3 fusion protein of Dlg; test: In vitro ATP binding, Dlg GST-PDZ3; set-up: species or system Drosophila; settings: data not shown
In short: as §1

fusion proteins = test: Competition of labeled ATP binding to fusion proteins; settings: excess of cold, nonlabeled competitor nucleotide
[3] = biological target: T1, GST-PDZ 1+2+3 fusion protein of hDlg; test: Surface plasmon resonance; assay type: binding; settings: 0.5 or 2.0 mM ATP-Mg2+ complex; orientation of the experiment not stated; data not shown
PDZ domains = test: Nucleotide binding with radiolabeled GTP; settings: data not shown

T1 sequence (Q12959 201-584): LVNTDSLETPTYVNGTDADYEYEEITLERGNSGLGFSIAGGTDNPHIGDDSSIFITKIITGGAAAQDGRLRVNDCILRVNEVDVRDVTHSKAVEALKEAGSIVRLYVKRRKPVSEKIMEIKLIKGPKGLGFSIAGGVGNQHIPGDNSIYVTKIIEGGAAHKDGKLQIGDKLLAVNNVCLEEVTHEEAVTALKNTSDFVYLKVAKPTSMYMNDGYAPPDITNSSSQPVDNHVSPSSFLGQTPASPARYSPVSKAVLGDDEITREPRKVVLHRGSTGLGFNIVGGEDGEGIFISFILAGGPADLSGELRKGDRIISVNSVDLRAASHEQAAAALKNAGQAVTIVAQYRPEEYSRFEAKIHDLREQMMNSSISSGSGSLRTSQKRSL

| ATP binding sites (Scatchard) [1] | ATP binding (PDZ 3 domain of hDlg) | ATP binding [2] | binding of labeled ATP in presence of competitor (fusion proteins) | effect of ATP on GST-PDZ 1+2+3 / Kv1.4 peptide binding affinity [3] | binding of radiolabeled GTP (PDZ domains) | Compound |
| --- | --- | --- | --- | --- | --- | --- |
| single class of binding sites | inactive for ATP binding | binds ATP in vitro | failed | No effect on the binding affinity | – | Nc1ncnc2c1ncn2[C@@H]1O[C@H](COP(=O)(O)OP(=O)(O)OP(=O)(O)O)[C@@H](O)[C@H]1O [ATP] |
| – | – | – | succeeded | – | no binding | Nc1nc2c(ncn2[C@@H]2O[C@H](COP(=O)(O)OP(=O)(O)OP(=O)(O)O)[C@@H](O)[C@H]2O)c(=O)[nH]1 [GTP] |
